Inconclusive results are not listed. Active and inactive are the calls of the source.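 How the source made its calls, unless noted: active means inhibition over a set limit, the all-compound mean plus 3 SD, in both replicate runs; inconclusive means over that limit in just one replicate run; inactive means at or under that limit in both runs.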
Key:
[1] = S. cerevisiae growth inhibition in permissive medium (OD615), pilot counter-assay for S. cerevisiae lifespan shortening project, permissive growth control (AID 705;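 active means growth inhibition above 25% in both replicates, a cutoff set 3 SD above the mean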); conditions: OD615, 24 h, at 10 µM, active compounds read high
Summary of the method: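 System – S. cerevisiae with engineered DeaD lifespan system · Buffer or medium – SC raffinose/galactose permissive medium · Schedule – cells pre-grown 4 h, then 24 h compound exposure, 30 °C humidified · Technique – culture turbidity as optical density at 615 nm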

[2] = S. cerevisiae growth inhibition in restrictive medium, OD615, pilot screen, restrictive growth control, yeast lifespan reduction project (AID 706;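 active means growth inhibition above a set limit, 3 SD over mean compound inhibition, in both replicates, cut at about 43% in these data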;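 further: modified DeaD lifespan yeast strain shifted to restrictive glucose medium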); conditions: OD615, 48 h, at 10 µM, active compounds read high
Summary of the method: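 Material: engineered S. cerevisiae DeaD strain / Medium: glucose-based CSMM-D restrictive medium / Compound: single dose of 10 µM compound final, 0.25% DMSO / Timing: 4 h pre-incubation, 48 h exposure at 30 °C / Technique: OD615 absorbance reading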

[3] = doxorubicin toxicity protection in MRP-1 cells – H69AR cells, CellTiter-Glo, duplicate, MRP-1 activator project, pilot screen (AID 807;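 active means viability increase at or above a cutoff of the median across tested compounds plus 3 SD, cut at about 8.5% in these data, passing the limit was not always enough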;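 further: compound pretreatment 18-22 h then 72 h combined with doxorubicin; 0% = doxorubicin alone and 100% = vehicle without doxorubicin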); conditions: H69AR viability with doxorubicin, CellTiter-Glo luminescence; at 10 µM; active compounds read high
[4] = viability of HCT116 without oncogenic beta-catenin – human colon tumor cells, pilot screen (AID 823;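 active means cell viability at or below a set limit in both duplicate runs, the limit being the all-compound median minus 4 SD, cut at about 23% in these data, passing the limit was not always enough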;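 further: 0% = wells killed by 20 µM Hyamine and 100% = untreated DMSO cell wells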); conditions: HCT116 beta-catenin knockout viability, CellTiter-Glo, 60 h; at 10 µM; active compounds read low
[5] = viability of PTEN-null HCT116 cells – cell-based, HCT116 clonal line, CellTiter-Glo, pilot screen (AID 824;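 active means viability at or below 27.92% in each of two runs, the all-compound median minus 4 SD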;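 further: 0% = 20 µM Hyamine control and 100% = vehicle cell control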); conditions: HCT116 PTEN-deleted viability, 60 h, at 10 µM, active compounds read low
[6] = RAM pathway blockade in budding yeast – dse1pr::URA3 reporter, 5-FOA selection, pilot screen (AID 869);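 further: 0% = DMSO wells with no growth and 100% = 10 µM 1-NA-PP1 with full growth; RAM network block rescues cells from 5-FOA so hits raise OD615 growth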; conditions: S. cerevisiae dse1pr::URA3 5-FOA growth, OD615, 2 d; at 10 µM; active compounds read high; strain carries analog-sensitive mutant Cbk1 kinase
[7] = RAM signaling pathway blockade in yeast – S. cerevisiae, Pdr1DBD-CYC8 efflux-inhibited sensitized strain, primary screen (AID 1298;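 active means RAM network inhibition above 8.4% in each of two replicates, 3 SD over the compound average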;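 further: 0% = DMSO untreated cells without growth and 100% = 10 µM 1-NA-PP1 full growth; higher means more yeast growth rescued from 5-FOA killing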); conditions: S. cerevisiae cbk1-as DSE1-URA3 strain, 5-FOA growth OD615, 2 d; at 50 µM; active compounds read high

COc1cccc(-n2c(Cc3cc(=O)[nH]c(=O)[nH]3)nnc2SCC(=O)N2CCCCCC2)c1
inactive: growth inhibition [1] -10.1% | growth inhibition [2] -12.1% | viability increase [3] -0.94% | viability [4] 99.3% | viability [5] 98.5% | inhibition [6] -0.735% | RAM network inhibition [7] 7.07%

CCN1CCCC(NC(=O)c2scc3c2CCCC3)C1 (stereo not given)
inactive: growth inhibition [1] -8.03% | growth inhibition [2] -5.2% | viability increase [3] -2.12% | viability [4] 96.5% | viability [5] 95.1% | inhibition [6] 0.625% | RAM network inhibition [7] -0.09%

CCOC(=O)C1=C(O)CSC1=Nc1ccc(Cl)cc1
inactive: growth inhibition [1] -7.6% | growth inhibition [2] -10.1% | viability increase [3] -1.62% | viability [4] 107% | viability [5] 99.8% | inhibition [6] 1.17% | RAM network inhibition [7] 7.14%

CCOc1ccc(Nc2ncnc(N)n2)cc1
inactive: growth inhibition [1] -16% | growth inhibition [2] -1.21% | viability increase [3] 0.15% | viability [4] 97.4% | viability [5] 102% | inhibition [6] 0.055% | RAM network inhibition [7] 1.11%

CCN1CCN(C(=O)c2cc3c(s2)-c2ccccc2S(=O)(=O)C3)CC1
inactive: growth inhibition [1] -4.69% | growth inhibition [2] -9.1% | viability increase [3] -2.15% | viability [4] 99.6% | viability [5] 92.5% | inhibition [6] 2.36% | RAM network inhibition [7] 0.72%

CC1COC2C(O1)N(S(C)(=O)=O)CCN2S(C)(=O)=O (stereo not given)
inactive: growth inhibition [1] -7.71% | growth inhibition [2] -12.4% | viability increase [3] 0.34% | viability [4] 99.3% | viability [5] 101% | inhibition [6] 0.68% | RAM network inhibition [7] 2.6%

O=C(NC1CCCc2ccccc21)C1CCN(c2c(N3CCCC3)c(=O)c2=O)CC1 (stereo not given)
inactive: growth inhibition [1] -5.2% | growth inhibition [2] -2.66% | viability increase [3] -3.06% | viability [4] 92.4% | viability [5] 90% | inhibition [6] 1.51% | RAM network inhibition [7] -0.37%

CCOc1ccc(-n2c(Cc3cc(=O)[nH]c(=O)[nH]3)nnc2SCC(=O)OC)cc1
inactive: growth inhibition [1] -2.32% | growth inhibition [2] 3.42% | viability increase [3] 1.38% | viability [4] 104% | viability [5] 97.3% | inhibition [6] 2.62% | RAM network inhibition [7] 0.78%

COc1ccc(F)cc1S(=O)(=O)Nc1ccc2c(c1)OCCO2
inactive: growth inhibition [1] -3.12% | growth inhibition [2] -5.07% | viability increase [3] -1.33% | viability [4] 91.1% | viability [5] 86.6% | inhibition [6] 2.45% | RAM network inhibition [7] 2.35%

Cn1nc(-c2ccc(Cl)cc2)c2cc(C(=O)NCCCN3CCOCC3)sc21
inactive: growth inhibition [1] -3.37% | growth inhibition [2] 5.94% | viability increase [3] -7.82% | inhibition [6] -0.235% | RAM network inhibition [7] -0.16%
active: viability [4] 4.12% | viability [5] 5.19%

CCCSc1nnc2nc(C)cc(C)n12
inactive: growth inhibition [1] -2.7% | growth inhibition [2] 1.39% | viability increase [3] -0.95% | viability [4] 103% | viability [5] 101% | inhibition [6] 2% | RAM network inhibition [7] -0.46%

CC(=O)Cc1nsc(NC(=O)C2Cc3ccccc3C(=O)O2)n1 (stereo not given)
inactive: growth inhibition [1] -15.5% | growth inhibition [2] -1.69% | viability increase [3] -1.57% | viability [4] 102% | viability [5] 100% | inhibition [6] 0.45% | RAM network inhibition [7] 6.74%

Cc1ccc(-c2nc(C#N)c(NCCN3CCCCC3)o2)cc1
inactive: growth inhibition [1] 12.4% | growth inhibition [2] -1.35% | viability increase [3] -3.34% | viability [4] 92.5% | viability [5] 92.5% | inhibition [6] 1.4% | RAM network inhibition [7] -1.13%

CNC(=O)C1CC(=O)N(c2ccc(C)cc2)C1 (stereo not given)
inactive: growth inhibition [1] -11.6% | growth inhibition [2] -11.4% | viability increase [3] 0.85% | viability [4] 98.5% | viability [5] 102% | inhibition [6] 0.395% | RAM network inhibition [7] 2.24%

CC(=O)N1CC2(C)CN(C(C)=O)CC(C)(C1)C2=O
inactive: growth inhibition [1] -5.64% | growth inhibition [2] 2.83% | viability increase [3] -0.26% | viability [4] 101% | viability [5] 102% | inhibition [6] 1.9% | RAM network inhibition [7] -0.41%
